Measurements: ChEMBL document CHEMBL5143675, “Attenuating the Streptococcus pneumoniae Competence Regulon Using Urea-Bridged Cyclic Dominant-Negative Competence-Stimulating Peptide Analogs” (J Med Chem, 2022)
Where a SMILES comes first, the peptide text is derived from it. [ ]: non-standard residue; d: D form. Orn = NCCC[C@H](N)C(=O)O; Dab = NCC[C@H](N)C(=O)O; Dap = NC[C@H](N)C(=O)O

Legend:
[1] = Stability of the compound in CD-1 mouse assessed as drug degradation at 50 ug, iv by IVIS spectrum in vivo imaging analysis; assay type: ADME, organism-based; conditions: dose 50 µg
How it was run: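 Seven-week-old CD-1 mice (cohorts of 4–5) given Cy7.5-labelled peptide (50 μg/mouse) by retro-orbital i.v. injection, anaesthetized with 3% isoflurane and imaged by IVIS SpectrumCT fluorescence imaging.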

[2] = Antagonist activity against Streptococcus pneumoniae D39-pcomX-lacZ strain expressing ComD1 receptor assessed as inhibition of ComD1 receptor activity by beta-galactosidase reporter gene assay
How it was run: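 Reporter strains (pcomX::lacZ) grown on THY agar with 5% horse serum and 4 μg/mL chloramphenicol at 37 °C, 5% CO2; overnight THY broth culture diluted (1:50 D39, 1:10 TIGR4) and grown to early exponential phase (OD600 0.30–0.35 D39; 0.20–0.25 TIGR4). Primary screen at 10,000 nM peptide; EC50/IC50 from dose-response over a concentration range, three independent experiments, 95% confidence interval.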

[3] = Antagonist activity against Streptococcus pneumoniae TIGR4-pcomX-lacZ strain expressing ComD2 receptor assessed as inhibition of ComD2 receptor activity by beta-galactosidase reporter gene assay
How it was run: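 TIGR4 pcomX::lacZ reporter grown on THY plates with 5% horse serum and 4 μg/mL chloramphenicol (8–9 h, 37 °C, 5% CO2). 2–3 colonies were grown overnight (15 h) in THY with chloramphenicol, diluted 1:10, and grown 3–4 h to OD600 0.20–0.25. Peptides were tested as competitive inhibitors against native CSP2. […] Three independent experiments.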

[4] = Agonist activity against Streptococcus pneumoniae TIGR4-pcomX-lacZ strain expressing ComD2 receptor assessed as activation of ComD2 receptor activity by beta-galactosidase reporter gene assay
How it was run: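 Reporter strains (pcomX::lacZ) grown on THY agar with 5% horse serum and 4 μg/mL chloramphenicol at 37 °C, 5% CO2; overnight THY broth culture diluted (1:50 D39, 1:10 TIGR4) and grown to early exponential phase (OD600 0.30–0.35 D39; 0.20–0.25 TIGR4).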

| Compound | IC50 [2] [nM] | IC50 [3] [nM] | other results |
| --- | --- | --- | --- |
| CC[C@H](C)[C@H](NC(=O)[C@H](Cc1ccccc1)NC(=O)[C@H](CC(=O)O)NC(=O)[C@H](CCCNC(=N)N)NC(=O)[C@H](Cc1ccccc1)NC(=O)[C@H](Cc1ccccc1)NC(=O)[C@H](CCCCN)NC(=O)[C@H](CO)NC(=O)[C@H](CC(C)C)NC(=O)[C@H](CCCNC(=N)N)NC(=O)[C@H](CCSC)NC(=O)[C@H](CCC(=O)O)NC(=O)CCCCC[N+]1=C(/C=C/C2=CC(=C/C=C3\N(C)c4ccc5ccccc5c4C3(C)C)/CCC2)C(C)(C)c2ccc3ccccc3c21)C(=O)N[C@@H](CC(C)C)C(=O)N[C@@H](CCC(N)=O)C(=O)N[C@@H](CCCNC(=N)N)C(=O)N[C@@H](CCCCN)C(=O)N[C@@H](CCCCN)C(=O)O | – | – | Drug degradation [1]: 36 h |
| CC[C@H](C)[C@H](NC(=O)[C@H](Cc1ccccc1)NC(=O)[C@H](CC(=O)O)NC(=O)[C@H](CCCNC(=N)N)NC(=O)[C@H](Cc1ccccc1)NC(=O)[C@H](Cc1ccccc1)NC(=O)[C@H](CCCCN)NC(=O)[C@H](CO)NC(=O)[C@H](CC(C)C)NC(=O)[C@H](CCCNC(=N)N)NC(=O)[C@H](CCSC)NC(=O)[C@H](C)N)C(=O)N[C@@H](CC(C)C)C(=O)N[C@@H](CCC(N)=O)C(=O)N[C@@H](CCCNC(=N)N)C(=O)N[C@@H](CCCCN)C(=O)N[C@@H](CCCCN)C(=O)O | 85.7 | – | – |
| CC[C@H](C)[C@H](NC(=O)[C@H](Cc1ccccc1)NC(=O)[C@H](CCCCN)NC(=O)[C@H](CCCNC(=N)N)NC(=O)[C@H](Cc1ccccc1)NC(=O)[C@H](Cc1ccccc1)NC(=O)[C@H](CCN)NC(=O)[C@H](CO)NC(=O)[C@H](CC(C)C)NC(=O)[C@H](CCCNC(=N)N)NC(=O)[C@H](CCSC)NC(=O)[C@H](C)N)C(=O)N[C@@H](CC(C)C)C(=O)N[C@@H](CCC(N)=O)C(=O)N[C@@H](CCCNC(=N)N)C(=O)N[C@@H](CCCCN)C(=O)N[C@@H](CCCCN)C(=O)O (H-AMRLS[Dab]FFRKFILQRKK-OH) | 784 | > 1000 | – |
| CC[C@H](C)[C@H](NC(=O)[C@H](Cc1ccccc1)NC(=O)[C@H](CCN)NC(=O)[C@H](CCCNC(=N)N)NC(=O)[C@H](Cc1ccccc1)NC(=O)[C@H](Cc1ccccc1)NC(=O)[C@H](CCN)NC(=O)[C@H](CO)NC(=O)[C@H](CC(C)C)NC(=O)[C@H](CCCNC(=N)N)NC(=O)[C@H](CCSC)NC(=O)[C@H](C)N)C(=O)N[C@@H](CC(C)C)C(=O)N[C@@H](CCC(N)=O)C(=O)N[C@@H](CCCNC(=N)N)C(=O)N[C@@H](CCCCN)C(=O)N[C@@H](CCCCN)C(=O)O (H-AMRLS[Dab]FFR[Dab]FILQRKK-OH) | – | > 1000 | – |
| CC[C@H](C)[C@H](NC(=O)[C@H](Cc1ccccc1)NC(=O)[C@H](CN)NC(=O)[C@H](CCCNC(=N)N)NC(=O)[C@H](Cc1ccccc1)NC(=O)[C@H](Cc1ccccc1)NC(=O)[C@H](CCN)NC(=O)[C@H](CO)NC(=O)[C@H](CC(C)C)NC(=O)[C@H](CCCNC(=N)N)NC(=O)[C@H](CCSC)NC(=O)[C@H](C)N)C(=O)N[C@@H](CC(C)C)C(=O)N[C@@H](CCC(N)=O)C(=O)N[C@@H](CCCNC(=N)N)C(=O)N[C@@H](CCCCN)C(=O)N[C@@H](CCCCN)C(=O)O (H-AMRLS[Dab]FFR[Dap]FILQRKK-OH) | – | > 1000 | – |
| CC[C@H](C)[C@H](NC(=O)[C@H](Cc1ccccc1)NC(=O)[C@H](CCCN)NC(=O)[C@H](CCCNC(=N)N)NC(=O)[C@H](Cc1ccccc1)NC(=O)[C@H](Cc1ccccc1)NC(=O)[C@H](CCN)NC(=O)[C@H](CO)NC(=O)[C@H](CC(C)C)NC(=O)[C@H](CCCNC(=N)N)NC(=O)[C@H](CCSC)NC(=O)[C@H](C)N)C(=O)N[C@@H](CC(C)C)C(=O)N[C@@H](CCC(N)=O)C(=O)N[C@@H](CCCNC(=N)N)C(=O)N[C@@H](CCCCN)C(=O)N[C@@H](CCCCN)C(=O)O (H-AMRLS[Dab]FFR[Orn]FILQRKK-OH) | – | > 1000 | – |
| CC[C@H](C)[C@H](NC(=O)[C@H](Cc1ccccc1)NC(=O)[C@H](CCCCN)NC(=O)[C@H](CCCNC(=N)N)NC(=O)[C@H](Cc1ccccc1)NC(=O)[C@H](Cc1ccccc1)NC(=O)[C@H](CN)NC(=O)[C@H](CO)NC(=O)[C@H](CC(C)C)NC(=O)[C@H](CCCNC(=N)N)NC(=O)[C@H](CCSC)NC(=O)[C@H](C)N)C(=O)N[C@@H](CC(C)C)C(=O)N[C@@H](CCC(N)=O)C(=O)N[C@@H](CCCNC(=N)N)C(=O)N[C@@H](CCCCN)C(=O)N[C@@H](CCCCN)C(=O)O (H-AMRLS[Dap]FFRKFILQRKK-OH) | 454 | – | EC50 [4]: 39.5 nM |
| CC[C@H](C)[C@H](NC(=O)[C@H](Cc1ccccc1)NC(=O)[C@H](CCCCN)NC(=O)[C@H](CCCNC(=N)N)NC(=O)[C@H](Cc1ccccc1)NC(=O)[C@H](Cc1ccccc1)NC(=O)[C@H](CCCN)NC(=O)[C@H](CO)NC(=O)[C@H](CC(C)C)NC(=O)[C@H](CCCNC(=N)N)NC(=O)[C@H](CCSC)NC(=O)[C@H](C)N)C(=O)N[C@@H](CC(C)C)C(=O)N[C@@H](CCC(N)=O)C(=O)N[C@@H](CCCNC(=N)N)C(=O)N[C@@H](CCCCN)C(=O)N[C@@H](CCCCN)C(=O)O (H-AMRLS[Orn]FFRKFILQRKK-OH) | 339 | > 1000 | – |
| CC[C@H](C)[C@H](NC(=O)[C@H](Cc1ccccc1)NC(=O)[C@H](CCN)NC(=O)[C@H](CCCNC(=N)N)NC(=O)[C@H](Cc1ccccc1)NC(=O)[C@H](Cc1ccccc1)NC(=O)[C@H](CCCN)NC(=O)[C@H](CO)NC(=O)[C@H](CC(C)C)NC(=O)[C@H](CCCNC(=N)N)NC(=O)[C@H](CCSC)NC(=O)[C@H](C)N)C(=O)N[C@@H](CC(C)C)C(=O)N[C@@H](CCC(N)=O)C(=O)N[C@@H](CCCNC(=N)N)C(=O)N[C@@H](CCCCN)C(=O)N[C@@H](CCCCN)C(=O)O (H-AMRLS[Orn]FFR[Dab]FILQRKK-OH) | – | > 1000 | – |
| CC[C@H](C)[C@H](NC(=O)[C@H](Cc1ccccc1)NC(=O)[C@H](CN)NC(=O)[C@H](CCCNC(=N)N)NC(=O)[C@H](Cc1ccccc1)NC(=O)[C@H](Cc1ccccc1)NC(=O)[C@H](CCCN)NC(=O)[C@H](CO)NC(=O)[C@H](CC(C)C)NC(=O)[C@H](CCCNC(=N)N)NC(=O)[C@H](CCSC)NC(=O)[C@H](C)N)C(=O)N[C@@H](CC(C)C)C(=O)N[C@@H](CCC(N)=O)C(=O)N[C@@H](CCCNC(=N)N)C(=O)N[C@@H](CCCCN)C(=O)N[C@@H](CCCCN)C(=O)O (H-AMRLS[Orn]FFR[Dap]FILQRKK-OH) | – | > 1000 | – |
| CC[C@H](C)[C@H](NC(=O)[C@H](Cc1ccccc1)NC(=O)[C@H](CCCN)NC(=O)[C@H](CCCNC(=N)N)NC(=O)[C@H](Cc1ccccc1)NC(=O)[C@H](Cc1ccccc1)NC(=O)[C@H](CCCN)NC(=O)[C@H](CO)NC(=O)[C@H](CC(C)C)NC(=O)[C@H](CCCNC(=N)N)NC(=O)[C@H](CCSC)NC(=O)[C@H](C)N)C(=O)N[C@@H](CC(C)C)C(=O)N[C@@H](CCC(N)=O)C(=O)N[C@@H](CCCNC(=N)N)C(=O)N[C@@H](CCCCN)C(=O)N[C@@H](CCCCN)C(=O)O (H-AMRLS[Orn]FFR[Orn]FILQRKK-OH) | – | > 1000 | – |
| H-AMRLSKFFRKFILQRKK-OH | 217 | – | – |
| H-EMRISRIILDFLFLRKK-OH | – | – | EC50 [4]: 50.7 nM |
